Measured values reported in ChEMBL document CHEMBL1667797, “Synthesis and anticoagulant activity of a new series of 1,4-dihydropyridine derivatives” (2011).

Experiments:
Type in all cases: functional
Plasma [1] = test: Anticoagulant activity in human plasma assessed as activated partial […] time at 30 ug/ml
Outline: (§1)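 Citrated plasma from healthy human donors (blood into 2.5% sodium citrate, spun 5400 rpm, 4 °C, 20 min, stored -70 °C). Plasma 90 µl plus 10 µl compound in water, 1 min at 37 °C. APTT reagent added, 5 min at 37 °C, then CaCl2 added. Clotting time read on a coagulometer. Saline control, heparin reference. Index = sample APTT/control APTT. Mean of five trials.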

Plasma [2] = test: Anticoagulant activity in human plasma assessed as activated partial […] time at 60 ug/ml; outline: as §1
Plasma [3] = test: Anticoagulant activity in human plasma assessed as activated partial […] time index at 30 ug/ml relative to control; outline: as §1
Plasma [4] = test: Anticoagulant activity in human plasma assessed as activated partial […] time index at 60 ug/ml relative to control; outline: as §1
Plasma [5] = test: Anticoagulant activity in human plasma assessed as prothrombin time at 30 ug/ml
Outline: (§2)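 Citrated human donor plasma (2.5% sodium citrate, spun 5400 rpm at 4 °C for 20 min, kept at -70 °C). 90 µl plasma with 10 µl aqueous compound, incubated 10 min at 37 °C. Pre-incubated PT reagent (200 µl) added, clotting time recorded. Normal saline as control. PT index = sample PT/control PT. Mean of five trials.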

Plasma [6] = test: Anticoagulant activity in human plasma assessed as prothrombin time at 60 ug/ml; outline: as §2
Plasma [7] = test: Anticoagulant activity in human plasma assessed as prothrombin time index at 30 ug/ml relative to control; outline: as §2
Plasma [8] = test: Anticoagulant activity in human plasma assessed as prothrombin time index at 60 ug/ml relative to control; outline: as §2

Question: `CC1=C(C(=O)NNC(N)=S)C(c2ccco2)C(C(=O)NNC(N)=S)=C(C)N1` was tested. Which APTT (Plasma [1]) did it give?
Answer: 720.35 s

Question: What about the APTT (Plasma [2]) of the same compound?
Answer: >1000 s

Question: And the Ratio (Plasma [3])?
Answer: 19.78

Question: What about the Ratio (Plasma [4]) of the same compound?
Answer: 27.47

Question: What about the PT (Plasma [5]) of the same compound?
Answer: 240.42 s

Question: And the PT (Plasma [6])?
Answer: 420.21 s

Question: What about the Ratio (Plasma [7]) of the same compound?
Answer: 12.14

Question: And the Ratio (Plasma [8])?
Answer: 21.22

Question: For `CC1=C(C(=O)NNC(N)=S)C(c2ccccc2)C(C(=O)NNC(N)=S)=C(C)N1`, which APTT (Plasma [1]) is on record?
Answer: 87.5 s

Question: What about the APTT (Plasma [2]) of the same compound?
Answer: 182.4 s

Question: What about the Ratio (Plasma [3]) of the same compound?
Answer: 2.4

Question: And the Ratio (Plasma [4])?
Answer: 5.01

Question: And the PT (Plasma [6])?
Answer: 45.8 s

Question: What about the Ratio (Plasma [7]) of the same compound?
Answer: 0

Question: What about the Ratio (Plasma [8]) of the same compound?
Answer: 2.31

Question: With `CC1=C(C(=O)NNC(N)=S)C(c2ccc(Cl)cc2)C(C(=O)NNC(N)=S)=C(C)N1` as the compound, how does the APTT (Plasma [1]) read?
Answer: 90.7 s

Question: And the APTT (Plasma [2])?
Answer: 200.4 s

Question: What about the Ratio (Plasma [3]) of the same compound?
Answer: 2.49

Question: What about the Ratio (Plasma [4]) of the same compound?
Answer: 5.5

Question: What about the PT (Plasma [6]) of the same compound?
Answer: 33.8 s

Question: What about the Ratio (Plasma [7]) of the same compound?
Answer: 0

Question: What about the Ratio (Plasma [8]) of the same compound?
Answer: 1.24

Question: What does the source list for `CC1=C(C(=O)NNC(N)=S)C(c2ccc(O)cc2)C(C(=O)NNC(N)=S)=C(C)N1`?
Answer: APTT (Plasma [1]): 400.8 s; APTT (Plasma [2]): 882.7 s; Ratio (Plasma [3]): 11; Ratio (Plasma [4]): 24.25; PT (Plasma [5]): 45.6 s; PT (Plasma [6]): 70.8 s; Ratio (Plasma [7]): 2.3; Ratio (Plasma [8]): 3.5

Question: `CC1=C(C(=O)NNC(N)=S)C(c2ccc([N+](=O)[O-])cc2)C(C(=O)NNC(N)=S)=C(C)N1` was tested. Which APTT (Plasma [1]) did it give?
Answer: 321.2 s

Question: And the APTT (Plasma [2])?
Answer: 721.8 s

Question: What about the Ratio (Plasma [3]) of the same compound?
Answer: 8.82

Question: And the Ratio (Plasma [4])?
Answer: 19.82

Question: What about the PT (Plasma [5]) of the same compound?
Answer: 24.7 s

Question: And the PT (Plasma [6])?
Answer: 52.8 s

Question: And the Ratio (Plasma [8])?
Answer: 2.66

Question: `COc1ccc(C2C(C(=O)NNC(N)=S)=C(C)NC(C)=C2C(=O)NNC(N)=S)cc1` was tested. Which APTT (Plasma [1]) did it give?
Answer: 64.7 s

Question: And the APTT (Plasma [2])?
Answer: 120.2 s

Question: And the Ratio (Plasma [3])?
Answer: 1.85

Question: And the Ratio (Plasma [4])?
Answer: 3.3

Question: What about the PT (Plasma [5]) of the same compound?
Answer: 45.7 s

Question: And the PT (Plasma [6])?
Answer: 93.4 s

Question: What about the Ratio (Plasma [7]) of the same compound?
Answer: 2.03

Question: And the Ratio (Plasma [8])?
Answer: 4.71

Question: Which APTT (Plasma [1]) does the source give for `CC1=C(C(=O)NNC(N)=S)C(c2ccc(N(C)C)cc2)C(C(=O)NNC(N)=S)=C(C)N1` here?
Answer: 221.8 s

Question: What about the APTT (Plasma [2]) of the same compound?
Answer: 480 s

Question: And the Ratio (Plasma [3])?
Answer: 6.09

Question: What about the Ratio (Plasma [4]) of the same compound?
Answer: 13.18

Question: And the PT (Plasma [5])?
Answer: 21.6 s

Question: What about the PT (Plasma [6]) of the same compound?
Answer: 48.2 s

Question: What about the Ratio (Plasma [7]) of the same compound?
Answer: 1.09

Question: And the Ratio (Plasma [8])?
Answer: 2.43
